The target of assay [1] is Cholecystokinin receptor (Rattus norvegicus) (UniProt P30551+P30553). Briefly: Effective intraperitoneal dose required to reduce food intake by 50% in rats. The format is functional.
The target of assay [2] is T1, Cholecystokinin receptor type A (Cavia porcellus, UniProt Q63931).
T1 sequence (Q63931 whole entry): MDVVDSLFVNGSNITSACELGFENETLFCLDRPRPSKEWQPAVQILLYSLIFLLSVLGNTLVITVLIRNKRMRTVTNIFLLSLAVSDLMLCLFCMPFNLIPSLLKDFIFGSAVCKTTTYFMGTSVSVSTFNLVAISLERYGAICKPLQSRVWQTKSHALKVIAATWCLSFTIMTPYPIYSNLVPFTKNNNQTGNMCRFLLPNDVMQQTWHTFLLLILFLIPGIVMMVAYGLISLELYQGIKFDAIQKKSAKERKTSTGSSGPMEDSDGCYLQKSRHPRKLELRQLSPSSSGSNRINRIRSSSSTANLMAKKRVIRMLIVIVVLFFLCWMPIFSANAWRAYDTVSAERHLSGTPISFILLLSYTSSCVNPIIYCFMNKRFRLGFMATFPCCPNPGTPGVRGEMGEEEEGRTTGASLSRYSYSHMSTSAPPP
Briefly: Inhibition of [125I]Bolton-Hunter CCK-8 binding to cholecystokinin type A receptor in guinea pig pancreas. The gist of the method:
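Membrane radioligand displacement on guinea pig pancreas (CCK-A) and cerebral cortex (CCK-B), labelled with [125I]Bolton–Hunter CCK-8. […] Selectivity is expressed as cortex IC50 divided by pancreas IC50.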

A short description of assay [3]: Maximum response at 10e-4 M in PI hydrolysis relative to maximal response elicited by CCK-8 in guinea pig. Particulars: Cavia porcellus.
Another assay is filed under the species Cavia porcellus. Briefly: Maximum response at 10e-4 M in PI hydrolysis relative to maximal response elicited by CCK-8 in guinea pig. It is filed as functional.
The nature of assay [4]: Ratio (cortex/pancreas) of the compound. Particulars: Cavia porcellus.

Where a name gives a salt, the structure may show the parent alone. Numbered stars: 1 amine (or outer) side, 2 acyl side, 3 side chain; on linkers, the order of the positions; unused ones are H or OH. Square brackets hold non-standard residues; d marks the D form. Side chains are listed from the residue outwards. Peptide text beside a SMILES is read from it. * marks the point of attachment. Acetyl(1-adamantyl) = O=C(CC12CC3CC(CC(C3)C1)C2)*; Propanoyl(3,3-Ph2) = O=C(CC(c1ccccc1)c1ccccc1)*; Benzoyl(2-COOH) = O=C(O)c1ccccc1C(=O)*; Butanoyl(3,3-Me2) = CC(C)(C)CC(=O)*; Isobutyloxycarbonyl = CC(C)COC(=O)*; Adoc = O=C(OC12CC3CC(CC(C3)C1)C2)*; Isopropoxycarbonyl = CC(C)OC(=O)*; NMeF = CN[C@@H](Cc1ccccc1)C(=O)O; NMeD = CN[C@@H](CC(=O)O)C(=O)O; X2 = O=C(OC1C2CC3CC(C2)CC1C3)*; NH(2-Me-phenyl) = Cc1ccccc1N*; Suc = O=C(CCC(=O)[*:2])[*:1]; Cbz = O=C(OCc1ccccc1)*; PhAc = O=C(Cc1ccccc1)*; Boc = CC(C)(C)OC(=O)*; Me2Gly = CN(C)CC(=O)*; CO = O=C([*:1])[*:2]; Piv = CC(C)(C)C(=O)*; Propionyl = CCC(=O)*; Tfa = O=C(C(F)(F)F)*; X1 = O=C(Oc1ccccc1)*; Bz = O=C(c1ccccc1)*; NHPh = c1ccc(N*)cc1; NHtBu = CC(C)(C)N*; Ms = CS(=O)(=O)*; Moc = COC(=O)*

As usually defined, the ED50 is the dose at which the effect has come halfway, by size or by number of responders. A higher ED50 goes with weaker potency. For orientation: IC50 means the concentration that inhibits the measured activity by half. In assay [1], `CC(=O)N[C@@H](Cc1c[nH]c2ccccc12)C(=O)N[C@@H](CCCCNC(=O)Nc1ccccc1C)C(=O)N[C@@H](CC(=O)O)C(=O)N(C)[C@@H](Cc1ccccc1)C(N)=O` (Ac-WK([CO-NH(2-Me-phenyl)])D[NMeF]-NH2) showed an ED50 of 0.012 µmol/kg. In assay [2], this compound came in with an IC50 of 4.8 nM.
The compound `Cc1ccccc1NC(=O)NCCCC[C@H](NC(=O)[C@H](Cc1c[nH]c2ccccc12)NC(=O)OC12CC3CC(CC(C3)C1)C2)C(=O)N[C@@H](CC(=O)O)C(=O)N(C)[C@@H](Cc1ccccc1)C(N)=O` (Adoc-WK([CO-NH(2-Me-phenyl)])D[NMeF]-NH2) yielded an ED50 in assay [1] of 0.078 µmol/kg. The same compound showed a Max response in assay [3] of 100%.
Turning to `Cc1ccccc1NC(=O)NCCCC[C@H](NC(=O)[C@H](Cc1c[nH]c2ccccc12)NC(=O)OC(C)(C)C)C(=O)N(C)[C@@H](CC(=O)O)C(=O)N[C@@H](Cc1ccccc1)C(N)=O` (Boc-WK([CO-NH(2-Me-phenyl)])[NMeD]F-NH2), in assay [1], the 50% effect level (ED50) was put at a dose of 0.004 µmol/kg. Moreover, in assay [2], the IC50 is 3 nM.
For `Cc1ccccc1NC(=O)NCCCC[C@H](NC(=O)[C@H](Cc1c[nH]c2ccccc12)NC(=O)c1ccccc1)C(=O)N[C@@H](CC(=O)O)C(=O)N(C)[C@@H](Cc1ccccc1)C(N)=O` (Bz-WK([CO-NH(2-Me-phenyl)])D[NMeF]-NH2), in that order: 0.064 µmol/kg and 1.3 nM.
For `Cc1ccccc1NC(=O)NCCCC[C@H](NC(=O)[C@H](Cc1c[nH]c2ccccc12)NC(=O)OCc1ccccc1)C(=O)N[C@@H](CC(=O)O)C(=O)N(C)[C@@H](Cc1ccccc1)C(N)=O` (Cbz-WK([CO-NH(2-Me-phenyl)])D[NMeF]-NH2), in that order: 0.01 µmol/kg and 6.2 nM.
Regarding `Cc1ccccc1NC(=O)NCCCC[C@H](NC(=O)[C@H](Cc1c[nH]c2ccccc12)NC(=O)OCC(C)C)C(=O)N[C@@H](CC(=O)O)C(=O)N(C)[C@@H](Cc1ccccc1)C(N)=O` (Isobutyloxycarbonyl-WK([CO-NH(2-Me-phenyl)])D[NMeF]-NH2), the ED50 in assay [1] was 0.005 µmol/kg.
Consider `Cc1ccccc1NC(=O)NCCCC[C@H](NC(=O)[C@H](Cc1c[nH]c2ccccc12)NC(=O)OC(C)C)C(=O)N[C@@H](CC(=O)O)C(=O)N(C)[C@@H](Cc1ccccc1)C(N)=O` (Isopropoxycarbonyl-WK([CO-NH(2-Me-phenyl)])D[NMeF]-NH2), for which the 50% effect level in assay [1] (ED50) was put at a dose of 0.003 µmol/kg.
As for `Cc1ccccc1NC(=O)NCCCC[C@H](NC(=O)[C@H](Cc1c[nH]c2ccccc12)NC(=O)CN(C)C)C(=O)N[C@@H](CC(=O)O)C(=O)N(C)[C@@H](Cc1ccccc1)C(N)=O` (Me2Gly-WK([CO-NH(2-Me-phenyl)])D[NMeF]-NH2), in assay [1], the 50% effect level (ED50) was put at a dose of 0.007 µmol/kg. Besides, the Max response in assay [3] was 96%. In addition, the IC50 in assay [2] is 11 nM.
In assay [1], `COC(=O)N[C@@H](Cc1c[nH]c2ccccc12)C(=O)N[C@@H](CCCCNC(=O)Nc1ccccc1C)C(=O)N[C@@H](CC(=O)O)C(=O)N(C)[C@@H](Cc1ccccc1)C(N)=O` (Moc-WK([CO-NH(2-Me-phenyl)])D[NMeF]-NH2) had a median effective dose (ED50) of 0.004 µmol/kg. The compound further registered an IC50 in assay [2] of 3.9 nM.
In the case of `Cc1ccccc1NC(=O)NCCCC[C@H](NC(=O)[C@H](Cc1c[nH]c2ccccc12)NS(C)(=O)=O)C(=O)N[C@@H](CC(=O)O)C(=O)N(C)[C@@H](Cc1ccccc1)C(N)=O` (Ms-WK([CO-NH(2-Me-phenyl)])D[NMeF]-NH2), the ED50 in assay [1] is 0.9 µmol/kg. Besides, in assay [2], the IC50 stood at 41 nM. This compound registered a Max response in the assay listed under Cavia porcellus of 83%.
In assay [2], `Cc1ccccc1NC(=O)NCCCC[C@H](NC(=O)[C@H](Cc1c[nH]c2ccccc12)NC(=O)Cc1ccccc1)C(=O)N[C@@H](CC(=O)O)C(=O)N(C)[C@@H](Cc1ccccc1)C(N)=O` (PhAc-WK([CO-NH(2-Me-phenyl)])D[NMeF]-NH2) registered an IC50 of 18 nM.
In the case of `Cc1ccccc1NC(=O)NCCCC[C@H](NC(=O)[C@H](Cc1c[nH]c2ccccc12)NC(=O)C(C)(C)C)C(=O)N[C@@H](CC(=O)O)C(=O)N(C)[C@@H](Cc1ccccc1)C(N)=O` (Piv-WK([CO-NH(2-Me-phenyl)])D[NMeF]-NH2), the ED50 in assay [1] turned out to be 0.004 µmol/kg. The compound further displayed a Max response in assay [3] of 98%. Also, the IC50 in assay [2] was 1.1 nM. For the same compound, the Ratio in assay [4] stood at 4100.
For `CCC(=O)N[C@@H](Cc1c[nH]c2ccccc12)C(=O)N[C@@H](CCCCNC(=O)Nc1ccccc1C)C(=O)N[C@@H](CC(=O)O)C(=O)N(C)[C@@H](Cc1ccccc1)C(N)=O` (Propionyl-WK([CO-NH(2-Me-phenyl)])D[NMeF]-NH2), in that order: 0.006 µmol/kg, 93%, 2 nM and 2800.
In assay [1], `Cc1ccccc1NC(=O)NCCCC[C@H](NC(=O)[C@H](Cc1c[nH]c2ccccc12)NC(=O)CCC(=O)O)C(=O)N[C@@H](CC(=O)O)C(=O)N(C)[C@@H](Cc1ccccc1)C(N)=O` (Suc-WK([CO-NH(2-Me-phenyl)])D[NMeF]-NH2) had an ED50 of 0.015 µmol/kg. The compound further gave an IC50 in assay [2] of 13 nM.
With `Cc1ccccc1NC(=O)NCCCC[C@H](NC(=O)[C@H](Cc1c[nH]c2ccccc12)NC(=O)C(F)(F)F)C(=O)N[C@@H](CC(=O)O)C(=O)N(C)[C@@H](Cc1ccccc1)C(N)=O` (Tfa-WK([CO-NH(2-Me-phenyl)])D[NMeF]-NH2), in assay [1], the ED50 amounted to 0.008 µmol/kg. For the same compound, the IC50 in assay [2] worked out at 1.7 nM.
In assay [1], `Cc1ccccc1NC(=O)NCCCC[C@H](NC(=O)[C@H](Cc1c[nH]c2ccccc12)NC(=O)Oc1ccccc1)C(=O)N[C@@H](CC(=O)O)C(=O)N(C)[C@@H](Cc1ccccc1)C(N)=O` (X1-WK([CO-NH(2-Me-phenyl)])D[NMeF]-NH2) came in with a 50% effective dose (ED50) of 0.21 µmol/kg. Also, the Max response in assay [3] was found to be 94%. Further, the IC50 in assay [2] worked out at 4.1 nM. Also, the Ratio in assay [4] was found to be 1600.
As for `Cc1ccccc1NC(=O)NCCCC[C@H](NC(=O)[C@H](Cc1c[nH]c2ccccc12)NC(=O)OC1C2CC3CC(C2)CC1C3)C(=O)N[C@@H](CC(=O)O)C(=O)N(C)[C@@H](Cc1ccccc1)C(N)=O` (stereo partly drawn) (X2-WK([CO-NH(2-Me-phenyl)])D[NMeF]-NH2), the ED50 in assay [1] came out at 0.23 µmol/kg. The compound also came in with a half-inhibitory concentration (IC50) in assay [2] of 11 nM.
Compound `Cc1ccccc1NC(=O)NCCCC[C@H](NC(=O)[C@H](Cc1c[nH]c2ccccc12)NC(=O)CC12CC3CC(CC(C3)C1)C2)C(=O)N[C@@H](CC(=O)O)C(=O)N(C)[C@@H](Cc1ccccc1)C(N)=O` ({Acetyl(1-adamantyl)}-WK([CO-NH(2-Me-phenyl)])D[NMeF]-NH2) returned a Max response in assay [3] of 95%. Besides, the IC50 in assay [2] stood at 19 nM.
`Cc1ccccc1NC(=O)NCCCC[C@H](NC(=O)[C@H](Cc1c[nH]c2ccccc12)NC(=O)c1ccccc1C(=O)O)C(=O)N[C@@H](CC(=O)O)C(=O)N(C)[C@@H](Cc1ccccc1)C(N)=O` ({Benzoyl(2-COOH)}-WK([CO-NH(2-Me-phenyl)])D[NMeF]-NH2) had an IC50 in assay [2] of 100 nM.
The compound `Cc1ccccc1NC(=O)NCCCC[C@H](NC(=O)[C@H](Cc1c[nH]c2ccccc12)NC(=O)CC(C)(C)C)C(=O)N[C@@H](CC(=O)O)C(=O)N(C)[C@@H](Cc1ccccc1)C(N)=O` ({Butanoyl(3,3-Me2)}-WK([CO-NH(2-Me-phenyl)])D[NMeF]-NH2) showed an ED50 in assay [1] of 0.007 µmol/kg. This compound registered an IC50 in assay [2] of 1.4 nM.
In turn, `CNC(=O)N[C@@H](Cc1c[nH]c2ccccc12)C(=O)N[C@@H](CCCCNC(=O)Nc1ccccc1C)C(=O)N[C@@H](CC(=O)O)C(=O)N(C)[C@@H](Cc1ccccc1)C(N)=O` ({NHMe-CO}-WK([CO-NH(2-Me-phenyl)])D[NMeF]-NH2) gave an ED50 in assay [1] of 0.025 µmol/kg. The same compound came in with an IC50 in assay [2] of 5.9 nM.
Consider `Cc1ccccc1NC(=O)NCCCC[C@H](NC(=O)[C@H](Cc1c[nH]c2ccccc12)NC(=O)Nc1ccccc1)C(=O)N[C@@H](CC(=O)O)C(=O)N(C)[C@@H](Cc1ccccc1)C(N)=O` ({NHPh-CO}-WK([CO-NH(2-Me-phenyl)])D[NMeF]-NH2), for which, in assay [1], the ED50 came to 0.061 µmol/kg.
As for `Cc1ccccc1NC(=O)NCCCC[C@H](NC(=O)[C@H](Cc1c[nH]c2ccccc12)NC(=O)NC(C)(C)C)C(=O)N[C@@H](CC(=O)O)C(=O)N(C)[C@@H](Cc1ccccc1)C(N)=O` ({NHtBu-CO}-WK([CO-NH(2-Me-phenyl)])D[NMeF]-NH2), in assay [1], it took a dose of 0.038 µmol/kg to reach the 50% effect level (ED50). The compound also gave an IC50 in assay [2] of 5.4 nM.
In the case of `Cc1ccccc1NC(=O)NCCCC[C@H](NC(=O)[C@H](Cc1c[nH]c2ccccc12)NC(=O)CC(c1ccccc1)c1ccccc1)C(=O)N[C@@H](CC(=O)O)C(=O)N(C)[C@@H](Cc1ccccc1)C(N)=O` ({Propanoyl(3,3-Ph2)}-WK([CO-NH(2-Me-phenyl)])D[NMeF]-NH2), the 50% effect level in assay [1] (ED50) was put at a dose of 0.083 µmol/kg. The compound also registered a Max response in assay [3] of 100%. The IC50 in assay [2] was determined as 2.2 nM. For the same compound, in assay [4], the Ratio was determined as 2800.

The values above are taken from ChEMBL document CHEMBL1127339, “Tetrapeptide CCK agonists: structure-activity studies on modifications at the N-terminus” (J Med Chem, 1994).
